Experimental data taken from publication PMC6448791 (Journal of natural products, 2017).
Values joined by “and” are separate entries in the source; they are usually repeats but may differ in a detail not shown here. Equal entries are not always repeated. Where two headings read alike, the source gives them in different places.

How the values were obtained:
rabbit erythrocytes = assay: Hemolytic assay; format: cell-based; details: for HD50 (concentration inducing 50% of erythrocyte hemolysis): 37 °C, 60 min, PBS pH 7.4; for fold lower hemolytic toxicity than 1: HD50 relative to compound 1, rabbit erythrocytes
[1] = test system: SMMC-771 (hepatocellular carcinoma); assay: MTT cytotoxicity assay, SMMC-7721; format: cell-based, human
Outline: (§1)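 Cells kept in RPMI-1640 with 10% FBS, penicillin and streptomycin at 37 °C under 5% CO2. Seeded at 5 × 10^4 cells/mL and pre-incubated 24 h. Exposed to test compound at preset concentrations for 48 h. MTT (0.5 mg/mL) added for 4 h, formazan dissolved in DMSO, A490 read. Inhibition % = (ODc − ODt)/ODc × 100. Cisplatin as positive control.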

[2] = test system: BGC-823 (gastric carcinoma); assay: MTT cytotoxicity assay, BGC-823; format: cell-based, human
Outline: as §1

[3] = test system: PARP, pro-caspase-3, pro-caspase-9, pro-caspase-8; assay: Western blot of apoptosis-related proteins; format: cell-based
Outline: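 A549 cells treated with test compound for 24 h beside untreated control. Lysed in 100 mM Tris-Cl pH 6.8, 4% SDS, 20% glycerol, 200 mM β-mercaptoethanol, 1 mM PMSF plus aprotinin, then spun 12000g for 15 min at 4 °C. Protein measured by BCA, run on 10–15% SDS-PAGE and moved to PVDF. Primary antibodies overnight at 4 °C, HRP secondary, ECL detection; lamin A probed.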

[4] = test system: all five tested human cancer cell lines; assay: SRB cytotoxicity, all five tested human cancer cell lines; format: cell-based; details: read-out: IC50 against all five tested human cancer cell lines
Outline: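 ATCC-sourced lines grown in RPMI-1640 with 10% FBS at 37 °C, 5% CO2. Seeded at 3–5 × 10^3 cells/well in medium already containing graded test compound, then 72 h exposure. Fixed with cold 50% TCA for 30 min, stained with 0.04% SRB for 30 min, bound dye taken up in 10 mM Tris base, A515 read.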

[5] = test system: A549 human lung cancer cell line; assay: SRB cytotoxicity assay, A549; format: cell-based
erythrocytes = details: cited from earlier work
[6] = Homo sapiens, SMMC-7721, read-out: IC50 SMMC-771
[7] = Homo sapiens, BGC-823, read-out: IC50 BGC-823
[8] = 24 h treatment, compared to controls
[9] = as the concentration of 14 increased

Row | Compound | HD50 (concentration inducing 50% of erythrocyte hemolysis) (rabbit erythrocytes; rabbit erythrocytes) | IC50 [1, 6] | IC50 [2, 7] | further results
1 | C[C@@H]1O[C@@H](O[C@H]2[C@H](O[C@H]3CC[C@@]4(C)[C@@H](CC[C@]5(C)[C@@H]4C(=O)C=C4[C@@H]6CC(C)(C)CC[C@]6(C(=O)O)CC[C@]45C)[C@]3(C)CO)OC[C@H](O[C@@H]3O[C@H](CO)[C@@H](O)[C@H](O)[C@H]3O)[C@@H]2O)[C@H](O)[C@H](O)[C@H]1O [compound 4, 3β,23-Dihydroxy-11-oxo-olean-12-en-28-oic acid-3-O-α-L-rhamnopyranosyl-(1→2)-[β-D-gluco-pyranosyl-(1→4)]-α-L-arabinopyranoside] | 239 µM and 239 ± 22.2 µM | > 10 µM | > 10 µM | –
2 | C[C@@H]1O[C@@H](O[C@H]2[C@H](O[C@H]3CC[C@@]4(C)[C@@H](CC[C@]5(C)[C@@H]4C(=O)C=C4[C@@H]6CC(C)(C)CC[C@]6(C(=O)NCC(=O)O)CC[C@]45C)[C@]3(C)CO)OC[C@H](O[C@@H]3O[C@H](CO)[C@@H](O)[C@H](O)[C@H]3O)[C@@H]2O)[C@H](O)[C@H](O)[C@H]1O [compound 7, 3β,23-Dihydroxy-11-oxo-olean-12-en-28-(glycine)oic acid-3-O-α-L-rhamnopyranosyl-(1→2)-[β-D-glucopyranosyl-(1→4)]-α-L-arabinopyranoside] | 290−308 μM and 290 ± 27.0 μM | > 10 µM | > 10 µM | –
3 | C[C@@H]1O[C@@H](O[C@H]2[C@H](O[C@H]3CC[C@@]4(C)[C@@H](CC[C@]5(C)[C@@H]4CC(=O)[C@@H]4[C@@H]6CC(C)(C)CC[C@]6(C(=O)O)CC[C@]45C)[C@]3(C)CO)OC[C@H](O[C@@H]3O[C@H](CO)[C@@H](O)[C@H](O)[C@H]3O)[C@@H]2O)[C@H](O)[C@H](O)[C@H]1O [compound 9, 3β,23-Dihydroxy-12-oxo-olean-28-oic acid-3-O-a-L-rhamnopyranosyl-(1→2)-[β-D-glucopyranosyl-(1→4)]-a-L-arabinopyranoside] | 73.1 µM and 73.1 ± 9.0 µM | > 10 µM | > 10 µM | fold lower hemolytic toxicity than 1 (rabbit erythrocytes): at least 10 fold
4 | C[C@@H]1O[C@@H](O[C@H]2[C@H](O[C@H]3CC[C@@]4(C)[C@@H](CC[C@]5(C)[C@@H]4CC(=O)[C@]46OC(=O)[C@@]7(CCC(C)(C)C[C@H]74)CC[C@@]56C)[C@]3(C)CO)OC[C@H](O[C@@H]3O[C@H](CO)[C@@H](O)[C@H](O)[C@H]3O)[C@@H]2O)[C@H](O)[C@H](O)[C@H]1O [compound 10, 3β,23-Dihydroxy-12-oxo-olean-28-oic acid-28,13β-lactone-3-O-α-L-rhamnopyranosyl-(1→2)-[β-D-glucopyranosyl-(1→4)]-α-L-arabinopyranoside] | 290 μM and 290−308 μM and 290 ± 25.5 μM | > 10 µM | > 10 µM | fold lower hemolytic toxicity than 1 (rabbit erythrocytes): ~50 fold
5 | C[C@@H]1O[C@@H](O[C@H]2[C@H](O[C@H]3CC[C@@]4(C)[C@@H](CC[C@]5(C)[C@@H]4C[C@H](O)[C@]46OC(=O)[C@@]7(CCC(C)(C)C[C@H]74)CC[C@]65C)[C@]3(C)CO)OC[C@H](O[C@@H]3O[C@H](CO)[C@@H](O)[C@H](O)[C@H]3O)[C@@H]2O)[C@H](O)[C@H](O)[C@H]1O [compound 11, 33β,12α,23-Trihydroxyolean-28-oic acid 28,13β-lactone-3-O-α-3L3-rhamnopyranosyl-(1→32)-[β-3D3-glucopyranosyl-(1→34)]-α-3L3-arabinopyranoside] | 308 μM and 290−308 μM and 308 ± 24.2 μM | > 10 µM | > 10 µM | fold lower hemolytic toxicity than 1 (rabbit erythrocytes): ~50 fold
6 | CC(=O)OC[C@@]1(C)[C@@H]2CC[C@]3(C)[C@H](CC=C4[C@@H]5CC(C)(C)CC[C@]5(C(=O)O)CC[C@]43C)[C@@]2(C)CC[C@@H]1OC(C)=O [compound 12, 3β,23-Diacetoxyolean-12-en-28-oic acid] | >500 µM | – | – | –
7 | CCOC(=O)CNC(=O)[C@]12CCC(C)(C)C[C@H]1C1=CC[C@@H]3[C@@]4(C)CC[C@H](OC(C)=O)[C@@](C)(COC(C)=O)[C@@H]4CC[C@@]3(C)[C@]1(C)CC2 [compound 13, 3β,23-Diacetoxyolean-12-en-N-[glycineethyl ester]-28-formamide] | >500 µM | – | – | –
8 | CCOC(=O)CCCNC(=O)[C@]12CCC(C)(C)C[C@H]1C1=CC[C@@H]3[C@@]4(C)CC[C@H](OC(C)=O)[C@@](C)(COC(C)=O)[C@@H]4CC[C@@]3(C)[C@]1(C)CC2 [compound 14, 3β,23-Diacetoxyolean-12-en-N-[4-aminobutanoic acid ethyl ester]-28-formamide] | >500 µM | – | – | expression of pro-caspase-3 [3, 8]: decreased; expression of pro-caspase-8 [3, 8]: decreased; expression of pro-caspase-9 [3, 8]: decreased; expression of PARP [3, 9]: decreased; expression of cleaved PARP [3, 9]: increased; IC50 [4]: 2.8 to 8.6 µM
9 | CCOC(=O)CCCCCNC(=O)[C@]12CCC(C)(C)C[C@H]1C1=CC[C@@H]3[C@@]4(C)CC[C@H](OC(C)=O)[C@@](C)(COC(C)=O)[C@@H]4CC[C@@]3(C)[C@]1(C)CC2 [compound 15, 3β,23-Diacetoxyolean-12-en-N-[6-aminocaproic acid ethyl ester]-28-formamide] | >500 µM | – | – | –
10 | CC1(C)CC[C@]2(C(=O)NCC(=O)O)CC[C@]3(C)C(=CC[C@@H]4[C@@]5(C)CC[C@H](O)[C@@](C)(CO)[C@@H]5CC[C@]43C)[C@@H]2C1 [compound 16, 3β,23-Dihydroxyolean-12-en-28-(glycine)oic acid amide] | >500 µM | – | – | –
11 | CC1(C)CC[C@]2(C(=O)NCCCC(=O)O)CC[C@]3(C)C(=CC[C@@H]4[C@@]5(C)CC[C@H](O)[C@@](C)(CO)[C@@H]5CC[C@]43C)[C@@H]2C1 [compound 17, 3β,23-Dihydroxyolean-12-en-28-(4-aminobutanoic acid)oic acid amide] | >500 µM | – | – | –
12 | CC1(C)CC[C@]2(C(=O)NCCCCCC(=O)O)CC[C@]3(C)C(=CC[C@@H]4[C@@]5(C)CC[C@H](O)[C@@](C)(CO)[C@@H]5CC[C@]43C)[C@@H]2C1 [compound 18, 3β,23-Dihydroxyolean-12-en-28-(6-aminocaproic acid)oic acid amide] | >500 µM | – | – | –
13 | CC1(C)CC[C@]2(C(=O)O)CC[C@]3(C)C(=CC[C@@H]4[C@@]5(C)CC[C@H](O)[C@@](C)(CO)[C@@H]5CC[C@]43C)[C@@H]2C1 [hederagenin, reference compound] | >200 µM | – | – | cytotoxicity toward A549 cancer cells (in words) [5]: inactive; hemolytic toxicity (in words) (rabbit erythrocytes; rabbit erythrocytes): low hemolytic toxicity
14 | hederagenin 3-O-α-L-rhamnopyr-anosyl-(1→2)-[β-D-glucopyranosyl-(1→4)]-α-L-arabinopyrano-side [compound 1] | 6.3 µM and 6.3 ± 0.58 µM | – | – | IC50 ([1]; read-out: IC50 SMMC-771, MTT assay): 4.4 µM; IC50 ([2]; read-out: IC50 BGC-823, MTT assay): 7.2 µM; HD50 (hemolytic toxicity) (erythrocytes): 6.3 µM
